Source: PubChem BioAssay (Johns Hopkins Ion Channel Center)
The list is not random: actives were taken first. Their share in the collection is about 3.1%.
KCNQ1 block – blocks the human KCNQ1 potassium channel | P51787 | 310,000 compounds, 1.3% hits | B-score at 10 µM | CHO-K1 KCNQ1, FluxOR thallium flux fluorescence; hits give high values;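 active means compounds whose thallium flux B-score, printed positive for inhibition, exceeds three library SD while starting fluorescence stays within three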;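 further: channel opened by potassium depolarization with thallium stimulus after 20 min compound exposure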
KCNK3 block – human KCNK3 channel inhibition, primary screen | O14649 | CHO-KCNK3 thallium flux, FluxOR fluorescence; hits give low values | B-score at 10 µM | 340,000 compounds, 0.84% hits | AID 602410;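 active means B-score under library mean minus 4 SD, starting fluorescence ratio at most library mean plus 5 SD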;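 further: more negative B-score means stronger inhibition of thallium flux through KCNK3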
Target sequence (O14649 whole entry, looked up): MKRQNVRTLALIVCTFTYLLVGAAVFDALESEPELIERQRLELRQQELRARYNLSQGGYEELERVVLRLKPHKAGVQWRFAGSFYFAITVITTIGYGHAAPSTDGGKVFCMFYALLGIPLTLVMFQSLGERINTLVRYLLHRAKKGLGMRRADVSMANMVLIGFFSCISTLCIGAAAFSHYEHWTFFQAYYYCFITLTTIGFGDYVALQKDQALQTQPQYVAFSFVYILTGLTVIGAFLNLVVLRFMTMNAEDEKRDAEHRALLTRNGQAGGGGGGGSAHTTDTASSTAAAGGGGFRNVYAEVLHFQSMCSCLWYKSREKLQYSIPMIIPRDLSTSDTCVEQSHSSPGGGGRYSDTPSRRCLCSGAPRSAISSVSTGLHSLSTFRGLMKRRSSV
KCNK9 inh – human KCNK9 channel inhibition; 310,000 compounds, 1.2% hits; HEK293 KCNK9, FluxOR thallium flux fluorescence; hits give low values; Q9NPC2; AID 488922; B-score at 10 µM;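 active means ratio B-score over 3 SD below the library mean, with starting fluorescence within 5 SD of its mean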;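 further: negative B-score means less thallium flux so channel inhibition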
KCNQ1 pot – potentiates or activates the human KCNQ1 potassium channel. CHO-K1 KCNQ1, thallium flux FluxOR fluorescence; hits give high values. 310,000 compounds, 0.35% hits. B-score at 10 µM. P51787;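 active means fluorescence ratio B-score, a plate-corrected score, at least three library SD, with initial intensity B-score within 5 SD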
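Test system: CHO-K1 cells stably expressing KCNQ1 / Medium: assay buffer / Also added: depolarizing K+/Tl+ stimulus, K2SO4 and Tl2SO4 each 12.5 mM in 5x stock / Incubation: 90 min dye loading and 20 min compound exposure, both at room temperature / Signal: thallium influx via FluxOR fluorescence, kinetic imaging / Evaluation: B score of baseline-normalized fluorescence ratio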
hERG protect – compounds protecting human hERG from proarrhythmic drug block | Q12809 | CHO-hERG, FluxOR thallium flux, dofetilide IC70 present | activation (rescue from dofetilide block), less the hit threshold, % at 10 µM | 310,000 compounds, 0.51% hits;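 active means activation above the mean of controls blocked by dofetilide plus 5 SD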;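 further: thallium influx through hERG after potassium depolarization seen as dye fluorescence rise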
The depositor's hits bear a star; i = inactive; . = not tested or not shown; ! = repeats disagree.

SMILES | KCNQ1 block | KCNK3 block | KCNK9 inh | KCNQ1 pot | hERG protect
O=C(NC(=S)NCCC1=CCCCC1)c1ccco1 | i | i | i | 27* | 30*
COc1ccccc1N(C)S(=O)(=O)c1ccc(C(=O)N2CCCc3ccccc32)cc1 | i | i | i | i | -11
CC(OC(=O)CCC1CCCCC1)C(=O)Nc1ccc(S(N)(=O)=O)cc1 (stereo unspecified) | i | i | i | i | -7
O=C(CNc1cccc([N+](=O)[O-])c1)N/N=C/c1ccc(F)cc1 | i | i | i | i | 9.9*
Cc1ccc(CN2CCN(/N=C/c3cc([N+](=O)[O-])ccc3Cl)CC2)cc1 | i | i | i | i | -7
Cc1cc(NC(=O)CSc2ncnc3c2cnn3-c2ccccc2)no1 | i | i | i | i | 14*
COc1ccc(C(=O)N/N=C/c2ccc(OC(=O)c3ccccc3)cc2)cc1 | i | i | i | i | 2
CCCCN(CC)C(=O)CSc1nc2c(sc(=S)n2-c2ccc(OCC)cc2)c(=O)[nH]1 | 8* | i | i | i | -19
COc1ccc(C)cc1-n1c(=O)c2ccccc2c2ccccc2c1=O | i | i | -8* | i | -13
O=C(c1ccco1)N(CCC(c1ccccc1)c1ccco1)Cc1ccccc1 (stereo unspecified) | i | i | -7.2* | i | -16
Cc1[nH]n(-c2ccc(Cl)cc2)c(=O)c1/C=N/c1nnc(-c2ccccc2)s1 | i | i | i | 9* | 88*
CC(NC(=O)c1ccc(Br)cc1)c1ccc2c(c1)CCCC2 (stereo unspecified) | i | i | i | i | 7.8*
CC(=O)Nn1cc2c(c1-c1ccccc1)c(=O)n(C)c(=O)n2C | i | i | i | i | -8
O=C(Nn1c(C2CCCCC2)nc2ccccc2c1=O)c1ccc(Cl)c([N+](=O)[O-])c1 | 9* | i | i | i | -12
O=C(CCNc1ccc(F)c(Cl)c1)c1ccco1 | i | i | i | i | -5
O=C(Nc1cc(Sc2nc3ccccc3s2)cc([N+](=O)[O-])c1)c1ccccc1 | 11* | i | i | i | -23
Cc1ccc(C(=O)c2cc([N+](=O)[O-])ccc2N2CCCCC2)c(C)c1 | i | i | -7.5* | i | -4
CC(OC(=O)c1ccccc1NCCO)C(=O)NCC(=O)Nc1ccc(F)c(F)c1F (stereo unspecified) | i | i | i | i | -16
O=C(CC1CCCC1)N1CCCC(Nc2cccc(F)c2)C1 (stereo unspecified) | i | i | i | i | -13
C=CCn1c(C)cc(-c2csc(NCC)n2)c1C | 6* | i | i | i | -12
CC(C)(C)c1cc(C(=O)NNC(=O)c2ccc(C(F)(F)F)cc2)no1 | i | i | i | 9* | -5
O=C(NNC(=O)c1ccccc1OCc1ccccc1Cl)c1csc(N2CCOCC2)n1 | i | i | i | i | -9
O=C(Nc1ccccc1N1CCCC1)C1CCN(S(=O)(=O)c2ccccc2C(F)(F)F)CC1 | i | i | i | i | -4
CCN(CC)c1ccc2cc(-c3nc4ccccc4[nH]3)c(=O)oc2c1 | 27* | i | i | i | -53
C=CCN1C(=O)/C(=C\C=C2\N(C)c3ccccc3C2(C)C)SC1=S | i | i | i | i | -10
SMILES | KCNQ1 block | KCNK3 block | KCNK9 inh | KCNQ1 pot | hERG protect
CCOC(=O)CSc1nc2c(sc(=S)n2-c2ccc(CC)cc2)c(=O)[nH]1 | 6* | i | i | i | -14
CC[n+]1c(/C=C2/C=C(C)CC(C)C2)sc2ccccc21 (stereo unspecified) | 6* | i | i | i | -27
Cc1ccc(N(C(=O)c2ccco2)C2C=CS(=O)(=O)C2)cc1 (stereo unspecified) | i | i | i | i | -1
NS(=O)(=O)c1ccc(CCNC(=O)CSc2ccc3ccccc3c2)cc1 | i | i | i | i | 11*
CC(C)CN1C(=S)SC(C)(C)C1n1oc(=O)n(-c2ccc(Cl)cc2)c1=O (stereo unspecified) | 15* | -11* | i | i | -10
CCOC(=O)C1=C(C)NC(C)=C(C(=O)OC)C1c1cccc([N+](=O)[O-])c1 (stereo unspecified) | i | i | i | i | -8
NC(N)=NN=C1CCCCCCCCCCC1 | 7* | i | i | i | -26
CCOc1ccc(OCCC(=O)N2CCN(S(=O)(=O)c3cccc(F)c3)CC2)cc1 | i | i | i | i | -7
S=c1nc(Cc2ccc(Cl)cc2)[nH]c2ccccc12 | i | i | i | 43* | 4
N#Cc1ccsc1NC(=O)CN1CCN(c2ccccc2)CC1 | i | i | i | i | 8.6*
COc1ccc(C2CC(c3cccs3)=NN2C(=O)CSc2nc3c(cnn3-c3ccccc3)c(=O)[nH]2)cc1 (stereo unspecified) | 6* | i | i | i | -16
CCOC(=O)N1CCN(C(=O)C2CCC(=O)N(CCCN3CCCC3=O)C2)CC1 (stereo unspecified) | i | i | i | i | -8
OC(COC(c1ccccc1)c1ccccc1)CN1CCCCC1 (stereo unspecified) | i | i | i | i | 6.4*
O=C1c2ccccc2C(Nc2ccc(S(=O)(=O)N3CCOCC3)cc2)N1Cc1ccco1 (stereo unspecified) | i | i | i | i | -12
CN(C)CCN[C@H]1CCC2C3CC=C4C[C@@H](O)CC[C@]4(C)C3CC[C@@]21C (stereo partly specified) | . | i | . | . | .
O=C(COC(=O)c1ccccc1Nc1cccc(C(F)(F)F)c1)NCc1ccco1 | i | -8.9* | i | i | -1
O=C(O)CCc1cc(I)c(Oc2ccc(O)c(I)c2)c(I)c1 | i | . | i | 49* | 29*
O=C(O)c1c2c(nc3ccccc13)/C(=C/c1cccc([N+](=O)[O-])c1)CCC2 | i | i | i | i | 4
CCN(CC)C(=O)CSc1nc(N)c(C#N)c(-c2cccs2)c1C#N | i | i | i | i | 3
COc1ccc(/C=C(/C(=O)c2cccs2)N2C=CC=CC2=C(C#N)C#N)cc1 | 11* | i | i | i | -29
CCC(NC(=O)c1cc(COc2ccc(Cl)cc2OC)on1)c1ccncc1 (stereo unspecified) | i | i | i | i | -3
C[C@H](CCC(=O)NCC(=O)O)[C@H]1CC[C@H]2C3[C@H](O)C[C@@H]4C[C@H](O)CC[C@]4(C)[C@H]3C[C@H](O)[C@]12C (stereo partly specified) | i | i | i | i | -6
Cc1ccc(OCCCn2ccnc2)cc1C | i | i | i | i | -7
CC(C)(C)OC(=O)NCCCC[C@H](NC(=O)c1[nH]cnc1C(=O)N[C@@H](Cc1ccccc1)C(=O)OC(C)(C)C)C(=O)OC(C)(C)C | i | i | i | i | -11
